Reference: ChEMBL document CHEMBL4616631, “Design, synthesis and evaluation of phthalide alkyl tertiary amine derivatives as promising acetylcholinesterase inhibitors with high potency and selectivity against Alzheimer's disease” (Bioorg Med Chem, 2020)
The source made the active and inactive calls. The rule behind the calls is not given here.

Experiments:
[1] = tested on: Mus musculus; assay: (§1) Antialzheimer activity in scopolamine-induced Kunming mouse model of memory impairment assessed as increase in latency time at 5 mg/kg/day, ig for 7 days followed by training trial at 1 hr post dose on day 6 and subsequent scopolamine challenge at 30 mins post training trial and measured post last dose by step-down passive avoidance test; assay type: functional, organism-based
Procedure, shortened: (§2)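 Kunming mice, 18-22 g, male and female in half, 8 per group. Dosed i.g. once daily for 7 days, vehicle 0.5% CMC-Na. Day-6 training came 1 h after dosing: a 50 V, 5 s foot shock on stepping down from the platform, in a 5 min trial. Scopolamine 2.0 mg/kg i.p. followed 30 min later; control mice got none. Step-down latency and number of shocks were counted over 5 min in the test trial 24 h after training. Mean ± SEM.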

[2] = tested on: Mus musculus; assay: as §1, with “decrease” for “increase”, “number of electric shock” for “latency time”; assay type: functional, organism-based; procedure, shortened: as §2
[3] = molecular target: Acetylcholinesterase (Electrophorus electricus) (UniProt O42275); assay: Inhibition of Electrophorus electricus AChE at 50 uM using […] as substrate incubated for 15 mins by Ellman's method relative to control
Procedure, shortened: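 Eel AChE (0.05 U/mL final) with acetylthiocholine iodide 1 mM and DTNB 0.2% in […] pH 8.0, 37 °C 15 min (modified Ellman); absorbance at 412 nm. Three independent experiments, each in triplicate.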

[4] = molecular target: Amyloid-beta precursor protein (Homo sapiens) (UniProt P05067); assay: Inhibition of HFIP-pretreated self-induced amyloid beta (1 to 42) (unknown origin) aggregation at 25 uM measured after 24 hrs by ThT fluorescence assay relative to control
Procedure, shortened: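 Aβ1-42 was pretreated in HFIP for 24 h at room temperature, dried, and dissolved in DMSO to a 200 µM stock. Aβ (25 µM) was incubated with compound (25 µM) at 37 °C for 24 h. ThT was added at 5 µM in glycine-NaOH, pH 8.5. Fluorescence ex 446/em 490 nm, background-subtracted; inhibition = (1−IFi/IFc)×100. Triplicate.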

[5] = Antioxidant activity assessed as trolox equivalent of AAPH-induced radical scavenging activity at 5 uM preincubated for 15 mins followed by AAPH addition measured every min for 90 mins by ORAC-FL assay; assay type: functional
Procedure, shortened: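 ORAC-FL in 75 mM phosphate buffer, pH 7.4. Sample at 5 µM was preincubated with fluorescein (150 nM final) for 15 min at 37 °C, then AAPH was added (12 mM final). Fluorescence (ex 485/em 535 nm) was read every minute for 90 min. […] Triplicate, at least three independent assays.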

[6] = molecular target: Butyrylcholinesterase (BuChE) (Rattus norvegicus, UniProt Q9JKC1); assay: Inhibition of BuChE in rat serum at 50 uM using S-butylthiocholine iodide as substrate by Ellman's method relative to control; assay type: cell-free; conditions: probe S-butylthiocholine iodide
Procedure, shortened: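 Rat serum (25%) as BuChE source, S-butylthiocholine iodide 1 mM, DTNB 0.2%, in 0.1 mM phosphate buffer pH 7.4, 37 °C 15 min (modified Ellman); absorbance change at 405 nm. Three independent experiments, each in triplicate.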

Chain of Butyrylcholinesterase (BuChE) (Q9JKC1 whole entry): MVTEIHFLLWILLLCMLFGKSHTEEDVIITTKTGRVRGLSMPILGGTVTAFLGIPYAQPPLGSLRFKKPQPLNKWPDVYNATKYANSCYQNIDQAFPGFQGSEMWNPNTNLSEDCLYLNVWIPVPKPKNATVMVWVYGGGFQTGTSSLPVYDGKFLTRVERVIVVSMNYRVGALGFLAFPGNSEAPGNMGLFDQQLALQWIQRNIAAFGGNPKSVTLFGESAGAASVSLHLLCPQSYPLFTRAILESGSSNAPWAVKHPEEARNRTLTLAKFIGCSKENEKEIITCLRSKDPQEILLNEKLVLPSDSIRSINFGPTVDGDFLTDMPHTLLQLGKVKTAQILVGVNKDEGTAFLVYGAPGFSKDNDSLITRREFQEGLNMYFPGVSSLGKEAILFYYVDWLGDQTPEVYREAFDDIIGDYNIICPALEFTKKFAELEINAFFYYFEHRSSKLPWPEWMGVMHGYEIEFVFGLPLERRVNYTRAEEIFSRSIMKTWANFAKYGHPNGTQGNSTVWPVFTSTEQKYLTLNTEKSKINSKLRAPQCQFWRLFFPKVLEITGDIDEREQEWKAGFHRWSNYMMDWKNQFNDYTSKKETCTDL
Chain of Amyloid-beta precursor protein (Homo sapiens) (P05067 whole entry): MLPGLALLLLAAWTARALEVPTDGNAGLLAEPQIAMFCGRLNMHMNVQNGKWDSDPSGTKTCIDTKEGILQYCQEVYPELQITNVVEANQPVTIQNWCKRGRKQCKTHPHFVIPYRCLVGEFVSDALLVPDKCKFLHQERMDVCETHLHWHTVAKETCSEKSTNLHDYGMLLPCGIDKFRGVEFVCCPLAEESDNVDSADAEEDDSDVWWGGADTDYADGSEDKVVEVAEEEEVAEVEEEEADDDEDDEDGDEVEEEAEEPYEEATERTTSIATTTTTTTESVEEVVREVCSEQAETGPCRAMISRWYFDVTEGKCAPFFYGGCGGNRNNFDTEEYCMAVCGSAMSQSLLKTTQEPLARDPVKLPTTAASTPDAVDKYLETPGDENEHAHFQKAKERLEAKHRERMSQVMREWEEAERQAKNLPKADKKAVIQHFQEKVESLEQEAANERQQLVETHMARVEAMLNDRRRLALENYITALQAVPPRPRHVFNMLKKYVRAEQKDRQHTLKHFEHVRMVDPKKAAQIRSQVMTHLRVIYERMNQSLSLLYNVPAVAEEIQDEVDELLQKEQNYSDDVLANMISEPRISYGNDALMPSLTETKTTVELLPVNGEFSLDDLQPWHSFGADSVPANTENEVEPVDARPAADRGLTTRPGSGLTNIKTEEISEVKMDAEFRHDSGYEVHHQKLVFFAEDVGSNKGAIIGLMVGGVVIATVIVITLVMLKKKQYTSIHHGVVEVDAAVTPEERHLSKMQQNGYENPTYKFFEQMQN
Chain of Acetylcholinesterase (Electrophorus electricus) (O42275 24-633 limits assumed): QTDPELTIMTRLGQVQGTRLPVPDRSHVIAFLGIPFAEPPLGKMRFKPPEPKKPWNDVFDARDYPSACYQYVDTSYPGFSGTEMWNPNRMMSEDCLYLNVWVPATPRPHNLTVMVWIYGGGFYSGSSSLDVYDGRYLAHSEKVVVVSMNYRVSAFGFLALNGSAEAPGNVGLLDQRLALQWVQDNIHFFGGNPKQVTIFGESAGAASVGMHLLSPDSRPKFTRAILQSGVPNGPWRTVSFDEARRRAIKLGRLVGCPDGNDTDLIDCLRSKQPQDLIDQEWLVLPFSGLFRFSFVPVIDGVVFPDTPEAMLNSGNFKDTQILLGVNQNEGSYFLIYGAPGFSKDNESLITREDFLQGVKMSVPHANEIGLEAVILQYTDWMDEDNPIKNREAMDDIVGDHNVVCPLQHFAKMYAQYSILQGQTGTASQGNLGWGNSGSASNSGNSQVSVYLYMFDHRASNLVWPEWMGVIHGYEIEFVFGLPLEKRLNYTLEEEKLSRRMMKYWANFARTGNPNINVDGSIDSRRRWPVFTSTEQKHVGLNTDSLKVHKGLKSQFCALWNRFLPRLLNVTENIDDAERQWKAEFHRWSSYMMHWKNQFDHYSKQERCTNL

Structure (SMILES) | Activity [1] | Activity [2] | inhibition [3] [%] | inhibition [4] [%] | Activity [5] [µMequiv/µM] | inhibition at 50 µM [6] [%]
COc1cc2c(cc1OC)C(=O)C(CC1CCN(Cc3ccccc3)CC1)C2 (stereo unspecified) | inactive | inactive |  |  |  | 
CCCCC1OC(=O)c2ccccc21 (racemic) [RAC-3-N-BUTYLPHTHALIDE] |  |  | < 5 | < 5 | 0.21 | 2.67
